proCasp3 act: activates human procaspase-3; P42574; recombinant procaspase-3 D3A, Ac-DEVD-pNA absorbance 405 nm; activation, % at 8.5 µM; 330,000 compounds, 0.11% hits; AID 463141;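 active means activation above the mean of all tested compounds plus 3 SD, cut at about 21% in these data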;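 further: 0% = DMSO alone and 100% = DMSO wells spiked with extra 5 µM PC-3 D3A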
Target sequence (P42574 whole entry D9A/D28A/D175A): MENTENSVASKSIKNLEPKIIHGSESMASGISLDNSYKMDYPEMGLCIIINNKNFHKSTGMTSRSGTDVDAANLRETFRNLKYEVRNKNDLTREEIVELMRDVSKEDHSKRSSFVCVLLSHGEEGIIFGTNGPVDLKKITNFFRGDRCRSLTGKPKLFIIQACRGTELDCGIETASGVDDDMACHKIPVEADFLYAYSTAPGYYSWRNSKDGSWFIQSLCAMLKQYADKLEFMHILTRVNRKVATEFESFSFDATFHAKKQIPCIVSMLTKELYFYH
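assay system = Procaspase-3 D3A mutant | signal = absorbance at 405 nm, 0 and 120 min | times = 1 h preincubation plus 2 h reaction at 25 °C | repeats = single replicate | read-out = % activation between DMSO and enzyme-spiked controls | medium = Zinc-free HEPES saline buffer with Triton X-100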
PolyA inh: blocks polyadenylation in yeast reporter cells; S. cerevisiae SKY197-pL101 polyadenylation reporter, beta-gal luminescence; efflux-impaired pdr1/pdr3 knockout yeast; score 100 = 6 SD above DMSO; activity score, % at 12 µM; 300,000 compounds, 0.02% hits; AID 1875;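 active means lowest replicate activity score at least 50, where 100 means six control SD above control mean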;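 further: yeast exposed to compound for 9 h at 30 °C; higher score means more reporter readthrough which indicates perturbed polyadenylation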
AHR act: human AHR activation; P35869; AHR-responsive luciferase reporter cells, luminescence; activation, % at 5 µM; 320,000 compounds, 2.5% hits; AID 2796; in the data active means activation above about 47%;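 further: 0% = vehicle wells and 100% = reference agonist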
procasp7 counter: counter-screen: procaspase-7 (human) activation | 330,000 compounds, 0.093% hits | recombinant procaspase-7, Ac-DEVD-pNA absorbance 405 nm; D23A/D198A/D206A triple mutant, cannot self-cleave; scale: DMSO 0, 5 µM enzyme 100 | activation, % at 8.5 µM;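 active means percent activation above the screen-wide mean plus 3 SD, cut at about 25% in these data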
Target sequence (P55210 whole entry D23A/D198A/D206A): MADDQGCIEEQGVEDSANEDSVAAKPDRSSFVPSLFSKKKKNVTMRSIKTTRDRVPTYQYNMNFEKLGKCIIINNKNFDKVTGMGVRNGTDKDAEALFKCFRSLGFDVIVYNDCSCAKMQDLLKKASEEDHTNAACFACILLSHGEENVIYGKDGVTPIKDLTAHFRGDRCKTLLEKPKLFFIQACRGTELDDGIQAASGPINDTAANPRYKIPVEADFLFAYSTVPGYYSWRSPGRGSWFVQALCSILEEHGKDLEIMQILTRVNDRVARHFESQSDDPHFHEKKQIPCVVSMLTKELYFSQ
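System: Uncleavable procaspase-7 mutant enzyme; Amount: 2 µM procaspase-7 mutant as dispensed; Schedule: 1 h compound preincubation, 2 h substrate cleavage, 25 °C; Measured by: 405 nm absorbance of p-nitroaniline; Evaluation: percent activation from buffer-corrected 0–120 min absorbance change; Control set: low DMSO alone, high DMSO plus 5 µM PC-7.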
AHR act confirm: confirmation of human aryl hydrocarbon receptor activators. shares compounds with AHR act. human cells, AHR-responsive luciferase reporter, luminescence. activation, % at 9 µM. 2,300 compounds, 87% hits. AID 2845; in the data active means activation above about 49%;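 further: HepG2 hepatoma cells carrying a DRE-driven firefly luciferase reporter; 0% = vehicle wells and 100% = reference agonist wells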
PXR act counter: PXR activation, counter-screen for AHR activators; shares compounds with AHR act; cell-based PXR reporter, luciferase luminescence; activation, % at 11.6 µM; 2,300 compounds, 88% hits; in the data active means activation above about 11%;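 further: human hepatoma DPX-2 cells expressing full-length human PXR; 0% = DMSO and 100% = reference agonist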
* marks the source's active call; other numbers are inactive results. A selection: hits, their analogues and other compounds. The true share with any hit is near 2.6%.

How did CN1CCN(c2ccc(Cl)cc2NC(=O)C2COc3ccccc3O2)CC1 (stereo not given) do in these assays?
proCasp3 act: -2.6; PolyA inh: 12.2; AHR act: 108.1*; procasp7 counter: 1.0; AHR act confirm: 89.7*; PXR act counter: 29.5*

Results for COc1ccc(C2=NOC(Cn3nc(C(=O)NCc4ccccc4OC)cc3-c3ccccc3)C2)cc1 (stereo not given) ?
proCasp3 act: 11.1; PolyA inh: -6.2; AHR act: 5.2; procasp7 counter: -0.1

What do the screens show for `COc1cc(/C=N/Nc2nc(Nc3ccccc3)nc(-n3nc(C)cc3C)n2)cc(OC)c1OC`?
proCasp3 act: -1.0; PolyA inh: 7.3; AHR act: 79.6*; procasp7 counter: -0.9; AHR act confirm: 67.8*; PXR act counter: 26.0*

How did Cc1ccnc(Nc2nc(-c3ccc(F)cc3)cs2)c1 do in these assays?
proCasp3 act: -1.2; PolyA inh: -19.4; AHR act: 165.2*; procasp7 counter: -10.7; AHR act confirm: 132.2*; PXR act counter: 15.4*

Results for Cc1sc(NC(=O)C2CSC3(C)CCC(=O)N23)nc1-c1ccc(F)cc1 (stereo not given) ?
proCasp3 act: -3.3; PolyA inh: 27.4; AHR act: 150.9*; procasp7 counter: -3.2; AHR act confirm: 100.7*; PXR act counter: 151.2*

What do the screens show for `CC(=O)c1sc(NC(=O)c2cc3c(C)nn(-c4ccccc4)c3s2)nc1C`?
proCasp3 act: 13.5; PolyA inh: 7.1; AHR act: 0.9; procasp7 counter: -3.3

Results for COc1ccc(CC(NC(C)=O)C(=O)NC2CCN(C(=O)c3ccccc3F)CC2)cc1 (stereo not given) ?
proCasp3 act: 9.1; PolyA inh: 10.9; AHR act: 0.6; procasp7 counter: -0.5

Results for CN(C)CCCn1c(=S)[nH]c2ccccc2c1=O ?
proCasp3 act: -8.7; PolyA inh: -2.6; AHR act: -0.3; procasp7 counter: -1.8

Results for COc1ccc(S(=O)(=O)N(C)C)cc1NC(=O)c1ccc2c(c1)OCCO2 ?
proCasp3 act: 6.1; AHR act: 0.3; procasp7 counter: 11.8

Results for Cc1ccc(-n2c(=S)[nH]c3c(oc4ccccc43)c2=O)cc1 ?
proCasp3 act: -9.5; PolyA inh: -0.2; AHR act: 20.1; procasp7 counter: 4.4

Results for Cn1nnnc1SCC(=O)Nc1ncc(Cl)cc1Cl ?
proCasp3 act: 2.5; PolyA inh: 2.1; AHR act: -2.8; procasp7 counter: -5.2

How did CC1CCc2c(nc3ncnn3c2NCCN(C)C)C1 (stereo not given) do in these assays?
proCasp3 act: 4.7; PolyA inh: -1.3; AHR act: -1.7; procasp7 counter: -2.3

How did O=C(CCS(=O)(=O)c1ccc(Cl)cc1)N1CCCc2ccccc21 do in these assays?
proCasp3 act: 4.9; PolyA inh: 1.0; AHR act: 10.0; procasp7 counter: 3.0

What do the screens show for `Cc1cc(C)nc(/N=C(\N)Nc2ccc3c(c2)OCCO3)n1`?
proCasp3 act: 0.4; PolyA inh: -10.2; AHR act: 72.2*; procasp7 counter: 6.8

Results for O=S1(=O)C[C@H]2NC(=S)N(c3ccccc3)[C@H]2C1 ?
proCasp3 act: 4.2; PolyA inh: 3.3; AHR act: -1.8; procasp7 counter: 9.4

How did Cc1ccc(NC(=O)c2ccccc2F)c(NC(=O)c2ccccc2F)c1 do in these assays?
proCasp3 act: 0.6; PolyA inh: 6.0; AHR act: 72.9*; procasp7 counter: 4.0

Results for CCCC(=O)OCC(=O)c1[nH]c(C)c(C(C)=O)c1C ?
proCasp3 act: -1.7; PolyA inh: 6.3; AHR act: 0.9; procasp7 counter: 2.6

Results for COc1cc(C#Cc2c(-c3cncn3C)n(C)c3ccc(-c4cnc(N5CCOCC5)nc4)cc23)cc(OC)c1 ?
proCasp3 act: 6.3; AHR act: 18.4; procasp7 counter: 3.7

What do the screens show for `O=C(NN=C1CCCCCC1)c1c[nH]c2ccccc12`?
proCasp3 act: 6.6; PolyA inh: 4.7; AHR act: 90.8*; procasp7 counter: -4.7; AHR act confirm: 7.5; PXR act counter: 5.9

How did O=C(O)CCC(=O)N1N=C(c2ccccc2)CC1c1ccc2c(c1)OCO2 (stereo not given) do in these assays?
PolyA inh: 7.7

How did CN(C)S(=O)(=O)c1cccc(NC(=O)c2ccc3c(c2)OCCO3)c1 do in these assays?
proCasp3 act: 3.2; PolyA inh: 13.2; AHR act: 102.3*; procasp7 counter: 9.0; AHR act confirm: 91.5*; PXR act counter: 110.2*

What do the screens show for `Cc1nc(-c2ccc(NC(=O)c3ccc(Br)o3)cc2)cs1`?
proCasp3 act: 2.2; PolyA inh: 4.5; AHR act: -1.3; procasp7 counter: -7.0

How did CN(C)c1nc(N)nc(-c2nc3ccccc3s2)n1 do in these assays?
proCasp3 act: 8.4; PolyA inh: -19.2; AHR act: 79.7*; procasp7 counter: -0.3; AHR act confirm: 167.0*

Results for COc1ccccc1NC(=O)c1nc[nH]c1C(=O)Nc1ccccc1OC ?
proCasp3 act: 2.8; PolyA inh: -10.3; AHR act: 108.5*; procasp7 counter: 1.0; AHR act confirm: 53.3*; PXR act counter: 19.0*

What do the screens show for `O=C(Nc1ccc(Cl)cc1)c1ccc2nsnc2c1`?
proCasp3 act: 2.0; PolyA inh: -3.1; AHR act: 85.3*; procasp7 counter: -7.6; AHR act confirm: 142.7*; PXR act counter: 11.9*

How did COc1ccc([C@H]2CC(=O)C=C(/C=C/c3ccc(C(F)(F)F)cc3)C2)cc1 do in these assays?
proCasp3 act: -4.7; AHR act: -1.5; procasp7 counter: -0.5

What do the screens show for `COc1cccc(-c2nc(C(N)=O)c3[nH]c(=O)n(-c4cccc(Cl)c4)c3n2)c1OC`?
proCasp3 act: 11.6; PolyA inh: 23.0; AHR act: 89.1*; procasp7 counter: 4.3; AHR act confirm: 92.5*; PXR act counter: 30.9*

What do the screens show for `COc1ccccc1NC(=O)c1ccc(SCC(=O)NCc2ccccc2Cl)c([N+](=O)[O-])c1`?
proCasp3 act: -0.3; PolyA inh: 6.3; AHR act: 99.4*; procasp7 counter: -2.1; AHR act confirm: 120.3*; PXR act counter: 135.5*
